CHRM4 PAM – human M4 muscarinic receptor positive allosteric modulators, primary screen, CHO-K1 cells, Fluo-8 calcium fluorescence; Muscarinic acetylcholine receptor M4 (Homo sapiens), P08173; hit rate 0.4% among 360,000; CHO-K1 hM4/Gqi5, ACh EC20; 0% = ACh EC20, 100% = maximal ACh; activation, % at 3 µM;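 active means activation above its plate's cutoff, the mean activation of sample wells plus 3 SD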
M5 antag – human M5 muscarinic receptor antagonists, primary screen, CHO cells, Fluo-8 calcium fluorescence; Muscarinic acetylcholine receptor M5 (Homo sapiens), P08912; CHO-hM5 cells, ACh EC80; inhibition, % at 3 µM; hit rate 0.59% among 360,000;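 active means inhibition above a per-plate cutoff, the mean of that plate's test compounds plus 3 SD, cut at about 27% in these data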;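 further: 0% = acetylcholine EC80 with DMSO and 100% = DMSO without agonist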
Target sequence (P08912 whole entry, looked up): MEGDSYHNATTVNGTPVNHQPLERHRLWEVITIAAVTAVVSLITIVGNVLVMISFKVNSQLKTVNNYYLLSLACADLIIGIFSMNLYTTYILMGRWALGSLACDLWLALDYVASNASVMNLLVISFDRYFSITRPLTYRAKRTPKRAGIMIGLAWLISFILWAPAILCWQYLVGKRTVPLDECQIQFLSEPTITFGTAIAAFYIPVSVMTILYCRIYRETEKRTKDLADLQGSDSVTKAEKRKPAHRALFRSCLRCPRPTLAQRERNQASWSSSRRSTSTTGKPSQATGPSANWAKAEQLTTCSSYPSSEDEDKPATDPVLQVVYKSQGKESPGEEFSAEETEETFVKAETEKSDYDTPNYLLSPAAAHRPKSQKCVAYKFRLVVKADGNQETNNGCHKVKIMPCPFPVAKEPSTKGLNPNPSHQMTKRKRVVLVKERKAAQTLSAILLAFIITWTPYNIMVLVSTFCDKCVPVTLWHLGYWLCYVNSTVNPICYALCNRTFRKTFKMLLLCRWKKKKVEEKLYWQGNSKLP
CHRM4 agonist – human M4 muscarinic receptor agonists, primary screen, CHO-K1 cells, Fluo-8 calcium fluorescence; activation, % at 3 µM; CHO-K1 hM4/Gqi5; vehicle 0%, full acetylcholine response 100%; hit rate 0.14% among 360,000;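 active means activation above the run mean over all test wells plus 3 SD, cut at about 32% in these data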;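 further: peak over basal fluorescence ratio per well then scaled between controls; 0% = DMSO wells and 100% = acetylcholine at EC100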
CHRM5 agonist – human M5 muscarinic receptor agonists, primary screen, CHO-K1 cells, Fluo-8 calcium fluorescence; Muscarinic acetylcholine receptor M5 (Homo sapiens), P08912; CHO-K1 hM5 cells; 0% DMSO wells, 100% maximal acetylcholine response; AID 624037, 2012; activation, % at 3 µM; hit rate 0.19% among 360,000;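 active means activation above the run's mean over test compounds plus 3 SD, cut at about 23% in these data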;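 further: signal is peak over basal fluorescence ratio across the kinetic read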
M5 PAM – human M5 muscarinic receptor positive allosteric modulators, primary screen, CHO-K1 cells, Fluo-8 calcium fluorescence; Muscarinic acetylcholine receptor M5 (Homo sapiens), P08912; CHO-K1 hM5, ACh EC20 PAM; 0% = ACh EC20, 100% = ACh EC100; activation, % at 3 µM; hit rate 0.3% among 360,000; AID 624038, 2012;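 active means activation above the run cutoff, the mean activation of all test compounds plus 3 SD, cut at about 18% in these data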
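Assay system – human M5 receptor in CHO-K1 cells · Read-out – % activation, ACh-normalized · Technique – Fluo-8 calcium fluorescence · Dosing – single-point, 3 µM nominal · Incubation – Fluo-8 loading 80 min at 37 °C plus 30 min room temperature · Repeats – singlicate, one well per test compound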
CHRM4 antagonist – human M4 muscarinic receptor antagonists, primary screen, CHO cells, Fluo-8 calcium fluorescence; CHO-hM4 cells, ACh EC80; inhibition, % at 3 µM; hit rate 0.73% among 360,000; Muscarinic acetylcholine receptor M4 (Homo sapiens), P08173; AID 624125, 2012;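 active means inhibition above its plate's cutoff, the mean inhibition of sample wells plus 3 SD, cut at about 27% in these data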;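 further: 0% = acetylcholine EC80 with DMSO and 100% = DMSO without agonist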
Starred values were filed as active, the others as inactive; ! = a repeat was not active. Sampled rows, rich in hits. Any-hit rate of the full collection: about 1.9%.

SMILES | CHRM4 PAM | M5 antag | CHRM4 agonist | CHRM5 agonist | M5 PAM | CHRM4 antagonist
CCN(CC)CCC(=O)N1c2ccccc2Sc2ccc(Cl)cc21 | -17.9 | 98.7* | 0.9 | -1.3 | -18.5 | 97.9*
CCOc1ccc(S(=O)(=O)N2CCC(C(=O)N3CCN(Cc4ccccc4)CC3)CC2)cc1 | -7.1 | 3.8 | 14.2 | -1.4 | -7.2 | -10.2
C=CCOc1cccc(C(=O)/C=C2/C(=O)Nc3ccccc32)c1 | -14.0 | 21.4 | 7.8 | 11.7 | 4.7 | 23.2
C=CCN(C(=O)C1CC(=O)N(C2CCCC2)C1)c1nc(-c2ccc(S(C)(=O)=O)cc2)cs1 (stereo unspecified) | -12.8 | 18.6 | 32.1* | 13.4 | -44.4 | 18.8
O=C(Nc1ccccc1-c1ccccc1)NC1CC2CCCC(C1)N2CCc1ccccc1 (stereo unspecified) | -16.9 | 14.8 | 0.1 | -10.0 | -18.4 | 29.4*
CC1CCN(c2nc3ccccc3n2CC(=O)c2ccccc2)CC1 | -26.1 | 5.5 | 0.8 | -8.4 | -16.6 | 58.4*
CC1(c2ccc(OC(F)F)cc2)NC(=O)N(CC(=O)Nc2cccnc2Cl)C1=O (stereo unspecified) | -6.0 | 8.3 | 27.6 | 43.3* | -11.6 | 7.9
Cc1[nH]c2ccc3ncccc3c2c1C | 11.2 | -5.9 | 1.6 | -3.3 | -1.4 | -9.8
Nc1nonc1-n1nnc(C(=O)N/N=C/c2ccccc2Cl)c1CN1CCOCC1 | 16.4* | 7.1 | 0.1 | -6.6 | -2.3 | -5.9
CCOC(=O)c1c(NC(=O)C(C)N2CCN(C(=O)c3ccco3)CC2)sc2c1CCCC2 (stereo unspecified) | -31.9 | -8.8 | 40.6* | 27.4* | 5.9 | 48.9*
CCc1ccc(NC(=O)CSc2nc3ccccc3c(=O)n2CCCN2CCC(C)CC2)cc1 | -6.8 | 4.1 | 3.7 | -15.1 | -7.0 | -4.8
O=[N+]([O-])c1ccc(OCn2cncn2)cc1 | 5.2 | 16.7 | -0.6 | -2.8 | 3.1 | -4.4
O=c1[nH]c(-c2ccccc2)nc(CN2CCCCC2)c1O | 20.9* | -2.3 | 0.6 | -0.1 | -0.1 | -15.0
CN1C(=O)/C(=C/c2cc(C(C)(C)C)c(O)c(C(C)(C)C)c2)NC1=S | 1.7 | -1.6 | -0.8 | -3.3 | -4.2 | 0.2
Cc1ccc(-c2c(C(=O)N/N=C/c3cccs3)nnn2-c2nonc2N)cc1 | 4.0 | -4.0 | 4.5 | 17.5 | 5.3 | -3.4
CCCCn1c(N)c(N(CC(C)C)C(=O)c2cccc(S(=O)(=O)N3CCCCC3)c2)c(=O)[nH]c1=O | 21.6* | 8.2 | 0.1 | -0.4 | -3.3 | 5.2
O=C1CC(=C(c2ccccc2)c2ccccc2)C(=O)N1CCCCN1CCN(c2ccccc2)CC1 | -25.1 | 9.3 | -0.5 | -8.2 | -20.1 | 33.6*
O=[N+]([O-])c1cccc(C2Nc3ccccc3CO2)c1 (stereo unspecified) | -3.5 | 3.5 | 0.0 | -0.2 | -0.1 | -6.0
O=C(NCc1ccccn1)/C(=C/c1ccco1)NC(=O)c1ccccc1 | 21.2* | -3.6 | 5.0 | -0.2 | -0.1 | -13.5
CCCC(C)c1nnc(NC(=O)C2CCCO2)s1 (stereo unspecified) | -13.1 | 5.4 | 0.1 | -7.4 | -12.4 | 30.2*
CN(C(=O)c1ccc(NC(=O)Cc2ccc(NC(=O)C3CCN(C(=O)C4CC4)CC3)cc2)cc1)C1CCCC1 | 20.3* | -0.6 | 0.1 | -0.8 | -4.5 | -21.0
O=C(CO/N=C1\CCCc2nonc21)Nc1ccccc1Cl | 16.2 | 2.3 | 2.1 | -0.9 | -0.2 | 26.8*
O=C(Cc1ccccc1)NCCc1ccc(Cl)cc1Cl | 2.1 | 8.1 | -0.1 | -2.7 | -10.2 | -15.3
COc1ccc(C2=CC(=O)C[C@H](c3ccc(Cl)cc3)C2)cc1 | 0.8 | 12.5 | 0.3 | -6.3 | -7.8 | -9.2
CCCCCCCCCCn1c2c(c(=N)c3c1CCC3)CCC2 | -27.5 | 39.4* | 8.2 | -2.9 | -20.1 | 28.5*
SMILES | CHRM4 PAM | M5 antag | CHRM4 agonist | CHRM5 agonist | M5 PAM | CHRM4 antagonist
O=C(Nc1cccnc1)Nc1cc(Cl)cc(Cl)c1 | -14.9 | 30.0* | 16.9 | 7.8 | -17.8 | 15.0
CC(=O)Nc1c(I)c(NC(C)=O)c(I)c(C(=O)O)c1I | -5.0 | -8.1 | -0.1 | 62.8*! | 3.2 | -1.7
CSC1=NSC2=NC(=O)/C(=C/c3coc4ccccc4c3=O)C(=N)N12 | -12.5 | 40.9* | 33.1* | 45.2* | -19.2 | 17.8
O=C(O)c1cc2c(N3CCC(Cc4ccccc4)CC3)ncnc2s1 | 7.2 | -4.2 | 0.7 | 1.1 | -0.5 | 9.5
O=C(O)c1cnn(-c2nc(-c3ccc(Br)cc3)cs2)c1C(F)(F)F | -9.8 | 11.5 | 7.2 | -5.1 | -3.5 | 13.5
Cc1cc(C)c(OCCCCN2CCNCC2)c(C)c1 | -11.5 | -3.9 | 0.4 | 1.2 | 4.7 | 29.6*
O=C(O)CC(SCC(=O)Nc1ccc(S(=O)(=O)N2CCCC2)cc1)C(=O)O (stereo unspecified) | 7.1 | -2.7 | -0.7 | -5.7 | -4.7 | -18.5
CCN1CCN(CC(=O)Nc2ccc3c(c2)OCCO3)C(=O)C1=O | 30.6* | -4.4 | -0.2 | 0.7 | -4.5 | -12.4
O=C(NCCc1ccccc1)C(c1ccccc1F)N(C(=O)c1csnn1)C1CC1 (stereo unspecified) | 4.4 | 15.5 | 1.1 | -4.1 | -3.2 | 4.6
O=C(CC(=O)c1cc(Cl)ccc1O)c1ccccc1 | 5.0 | 0.9 | -0.2 | 0.6 | -0.2 | -8.5
CC1(C)C(=O)OC(c2ccccc2)C2(CCCC2)C1=O (stereo unspecified) | 7.9 | -3.5 | 0.8 | -2.3 | 6.2 | -4.9
NCCCC(=O)N1c2ccccc2Sc2ccc(Cl)cc21 | -19.3 | 76.5* | 2.5 | -11.4 | -23.0 | 63.8*
COc1ccc(C(=O)NC(=S)Nc2ccc(N3CCN(C(C)=O)CC3)cc2)cc1[N+](=O)[O-] | 11.7 | 6.9 | 2.8 | 1.9 | -4.6 | 7.8

Bioassay records deposited in PubChem by The Scripps Research Institute Molecular Screening Center.
